Bioassay records (PubChem BioAssay)
A selection: hits, their analogues and other compounds. The true share with any hit is near 2.6%.
rRNA inh HTS = inhibits bacterial ribosomal RNA function over humanized ribosomes | E. coli WT GFP vs humanized-ribosome RFP mutants, fluorescence, 24 h; active compounds read low; DMSO median 0, no signal -100 | GFP signal change (wild-type ribosome), % (test concentration not listed) | 350,000 compounds, 1.6% hits;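 active = significant combined selectivity score with lowered wild-type GFP, culture density cut under 30%, mutant RFP and density less affected; inactive = any of these conditions unmet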
Env fusion inh = inhibitors of HIV Env-mediated cell fusion; inhibition, % at 12.3 µM; 360,000 compounds, 1.1% hits; HeLa-JRFL Env/CEM21 cell fusion, luciferase;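 active = mean replicate inhibition score of at least 50 and every replicate individually at or above 50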
S100A4 MyoIIA = blocks human S100A4 binding to myosin IIA peptide; P26447; S100A4/TAMRA-MyoIIA peptide fluorescence polarization; inhibition, % at 10.7 µM; 360,000 compounds, 0.14% hits;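 active = mean inhibition of at least 70% across replicates, with every replicate also reaching that level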
Target sequence (P26447 whole entry, looked up): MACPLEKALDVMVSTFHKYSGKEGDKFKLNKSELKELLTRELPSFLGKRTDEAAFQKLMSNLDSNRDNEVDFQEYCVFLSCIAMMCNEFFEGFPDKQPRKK
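Test system: S100A4 monomer protein; Medium: HEPES pH 7.2 with CaCl2, KCl, NaCl, DTT, Triton; Probe or stimulus: TAMRA-labelled myosin IIA heavy-chain peptide probe, 5 nM; Doses: one dose per compound; Times: polarization read 5 min after assay mix addition, stable 5–60 min; Benchmarks: neutral control DMSO, positive control TFP.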
Vif inh = blocks HIV Vif function | inhibition, % at 7.49 µM | AID 602346 | 340,000 compounds, 0.35% hits | HEK293T cells, Vif self-association by quenched fluorescence, imaging, 24 h; in the data active = inhibition above about 50%, passing the limit was not always enough
FN deposit inh = fibronectin deposition inhibition; AH1F fibroblasts, Alexa488-fibronectin deposition fluorescence, overnight; inhibition, % at 12.6 µM; 350,000 compounds, 0.086% hits; AID 743247;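 active = mean inhibition across replicates of 30% or more, regardless of how many single replicates reach that level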
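Schedule: 1 h cell adhesion before compound, then overnight fibronectin incubation; test system: AH1F fibroblast monolayer depositing Alexa488-labelled fibronectin into matrix; quantity: 10000 AH1F cells per well; probe or stimulus: fluorescent fibronectin at 24 nM final; signal: fluorescence, ex 485 nm, em 525 nm; evaluation: percent inhibition as loss of matrix-bound fibronectin fluorescence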
miR-122 sensor = inhibitors of miR-122 in Huh7 cells; Huh7 miR-122 Renilla luciferase sensor, 48 h; neutral wells = 0, positive control = 100; activation (reporter increase), % at 12.5 µM; 340,000 compounds, 0.3% hits; AID 602342;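 active = mean replicate activation score at least 90 and every replicate individually at or above 90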;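 note: higher luciferase means less miR-122 activity so hits act as miR-122 inhibitors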
Hits are given with their value; [ ] = another dose, or the depositor's remark.

Screening O=C(C[C@H]1CC[C@H]2[C@@H](COC[C@H](O)CN2C(=O)Nc2ccc(Cl)c(Cl)c2)O1)NCc1ccncc1 returned rRNA inh HTS inactive, Env fusion inh 70[16.7 µM], S100A4 MyoIIA inactive, FN deposit inh inactive and miR-122 sensor inactive.
O=C(N[C@H]1CC[C@@H](CCNS(=O)(=O)c2ccc(F)cc2)O[C@@H]1CO)C1CCOCC1 was read as rRNA inh HTS inactive, Env fusion inh inactive, S100A4 MyoIIA inactive and miR-122 sensor inactive.
For C[C@H](CO)N1C[C@H](C)[C@H](CN(C)S(C)(=O)=O)Oc2ccc(NC(=O)Cc3cn(C)c4ccccc34)cc2CC1=O the results were rRNA inh HTS inactive, S100A4 MyoIIA inactive and miR-122 sensor inactive.
Screening C=CCn1c(O)c(N=NC(=S)Nc2ccccc2F)c2ccccc21 returned rRNA inh HTS -20.8, Env fusion inh inactive, S100A4 MyoIIA inactive, Vif inh inactive and FN deposit inh inactive.
`Cc1cc2sc3ccc(C#CC4(O)CCCCC4)cc3c(=O)c2cc1C` gave rRNA inh HTS inactive, Env fusion inh 65, S100A4 MyoIIA inactive, Vif inh inactive, FN deposit inh inactive and miR-122 sensor inactive.
CC(C)NC(=O)Nc1ccc2c(c1)C(=O)N(C)C[C@H](C)[C@@H](CN(C)C(=O)NC(C)C)O2 was read as rRNA inh HTS inactive and FN deposit inh inactive.
Screening CN(C)N=Nc1nc[nH]c1C(N)=O returned Env fusion inh inactive, S100A4 MyoIIA inactive, Vif inh inactive, FN deposit inh inactive and miR-122 sensor inactive.
For COc1cc(OC)c2ccc(=O)oc2c1C(CC(=O)N1CCCC1)c1ccc(N(C)C)cc1 (stereo unspecified) the results were rRNA inh HTS inactive, Env fusion inh inactive, S100A4 MyoIIA inactive, Vif inh inactive, FN deposit inh inactive and miR-122 sensor inactive.
`COc1ccc(-c2cc(=O)c3c(O)c(OC)c(O)cc3o2)cc1` gave rRNA inh HTS inactive, S100A4 MyoIIA inactive, Vif inh inactive and miR-122 sensor inactive.
`CC1Cc2ccccc2N1S(=O)(=O)c1cnc(Cl)c(Br)c1` (stereo unspecified) gave rRNA inh HTS -27, Env fusion inh inactive, S100A4 MyoIIA inactive, Vif inh inactive and FN deposit inh inactive.
Screening O=c1c(Cc2ccccc2)c(O)c2cccc3c4c(n1c23)CCCC4 returned rRNA inh HTS -19, Env fusion inh inactive, S100A4 MyoIIA inactive, Vif inh inactive, FN deposit inh inactive and miR-122 sensor inactive.
`CCCNC(=O)C[C@@H]1CC[C@H]2[C@@H](COc3ccc(NC(=O)NCCC)cc3C(=O)N2C)O1` gave rRNA inh HTS inactive, S100A4 MyoIIA inactive and FN deposit inh inactive.
CCCOC(=O)c1cccc(NC(=O)COc2ccc([N+](=O)[O-])cc2)c1 was read as rRNA inh HTS -21, Env fusion inh inactive, S100A4 MyoIIA inactive, Vif inh inactive and FN deposit inh inactive.
`O=C(C[C@@H]1CC[C@H](NC(=O)C2CCOCC2)[C@H](CO)O1)NCC1CC1` gave rRNA inh HTS inactive and S100A4 MyoIIA inactive.
For Cc1ccc(S(=O)(=O)Nc2ccc3c(c2)CC(=O)N([C@H](C)CO)C[C@H](C)[C@@H](CN(C)S(C)(=O)=O)O3)cc1 the results were rRNA inh HTS inactive, Env fusion inh inactive, S100A4 MyoIIA inactive, FN deposit inh inactive and miR-122 sensor inactive.
Screening Cc1ccccc1CSCc1nc2ccccc2[nH]1 returned rRNA inh HTS -22.2, Env fusion inh inactive, S100A4 MyoIIA inactive, Vif inh inactive and FN deposit inh inactive.
For Cc1cc(Nc2cccc(Br)c2)c2ccccc2n1 the results were rRNA inh HTS inactive, Env fusion inh 66, S100A4 MyoIIA inactive, Vif inh inactive and FN deposit inh inactive.
For c1ccc(CN2CCC(=NNc3nc4ccccc4[nH]3)CC2)cc1 the results were rRNA inh HTS inactive, Env fusion inh inactive, S100A4 MyoIIA inactive, Vif inh inactive and miR-122 sensor inactive.
CCOc1ccc(NC(=O)/C(C#N)=C\c2ccc(N3CCCC3)c(C)c2)cc1 was read as rRNA inh HTS inactive, Env fusion inh inactive, S100A4 MyoIIA inactive, Vif inh 54 and FN deposit inh inactive.
